Legend:
MCF7 cells = test: Cell morphology after treatment; type: cell-based, human
MDA-MB-231 cells = test: PrestoBlue cytotoxicity assay; type: cell-based; conditions: Homo sapiens, MDA-MB-231, 24 h, read-out: IC50 Value MDA-MB-231
Procedure, shortened: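 Cells plated at 10,000 cells/well and incubated 24 h at 37°C, 5% CO2. MCF 10A were grown in MEBM to 70–80% confluency. Treated for 24 h with eight concentrations (250, 125, 62.5, 31.25, 15.625, 7.8125, 3.9, 1.95 µg/mL) in three parallel experiments, with cisplatin as positive control.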

## CC[C@H](CC[C@@H](C)[C@H]1CC[C@H]2[C@@H]3CC=C4C[C@@H](O)CC[C@]4(C)[C@H]3CC[C@]12C)C(C)C [β-sitosterol]
MCF7 cells
  Cell morphology (apoptosis signs): cell blebbing indicative of apoptotic process
MDA-MB-231 cells
  IC50: > 250 µg/mL

Reference: publication PMC11844196 (Journal of Experimental Pharmacology, 2025)
